This sample holds only a part of the variants without activity.
B1: tRNA (parent)
chain: GUUCCGUUGGCGUAAUGGUAACGCGUCUCCCUCCUAAGGAGAAGACUGCGGGUUCGAGUCCCGUACGGAACG

Variants of: B1
Assay: yeast fitness relative to wild type (ratio to wild type); higher = fitter; tRNA-Arg(CCU), competitive growth, 37 C, YPD
Procedure, shortened: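 A pool of Saccharomyces cerevisiae strains, each with a tRNA-Arg(CCU) gene variant at the native genomic locus, was competed in YPD at 37°C for 24 hours across six parallel replicates. The variants had been chemically synthesised at a 3% per-site mutation rate over 69 sites, and gene amplicons before and after competition were read by 100-nucleotide paired-end sequencing. Darwinian fitness relative to wild type rested on changes in genotype frequencies. Genotypes required ≥ 100 starting reads, and estimates < 0.5 were set to 0.5.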

| Variant | yeast fitness |
| --- | --- |
| GUUCCGUUGGCGUAAUGGUAACGCGUCUCCCUCCUAAGGAGAAGACUGCGGGUUAGAGUCCCGUAAGGAACG | 0.541 |
| GUUCCGUUGGCGUAAUGGUAACGCGUCUCCCUCCUAAGGAGAAGACUGCGGGUCCGCGUCCCGUACGGAACG | 0.619 |
| GUUCCGUUGGCGUAAUGGUAACGCGUCUCCCUCCUAAGGAGAAGACUGCGGGUCCGGGUCCCGUACGGAACG | 0.919 |
| GUUCCGUUGGCGUAAUGGUAACGCGUCUCCCUCCUAAGGAGAAGACUGCGGGUACGAGUCCCGUACGGAUCG | 0.768 |
| GUUCCGUUGGCGUAAUGGUAACGCGUCUCCCUCCUAAGGAGAAGACUGCGGGUACGAGUCCCGUACGGAGCG | 0.702 |
| GUUCCGUUGGCGUAAUGGUAACGCGUCUCCCUCCUAAGGAGAAGACUGCGGGUUAGAGUCCCGUACGGUACG | 0.694 |
| GUUCCGUUGGCGUAAUGGUAACGCGUCUCCCUCCUAAGGAGAAGACUGCGGGUGCGAGUCGUGUUCGGAACG | ≤ 0.5 |
| GUUCCGUUGGCGUAAUGGUAACGCGUCUCCCUCCUAAGGAGAAGACUGCGGGUGCGAGUCCCGUACGGAACG | 0.641 |
| GUUCCGUUGGCGUAAUGGUAACGCGUCUCCCUCCUAAGGAGAAGACUGCGGGUCCGAGUCCCGUACGGAACG | 0.806 |
| GUUCCGUUGGCGUAAUGGUAACGCGUCUCCCUCCUAAGGAGAAGACUGCGGGUACGAGUCCCGUACCAAACG | ≤ 0.5 |
| GUUCCGUUGGCGUAAUGGUAACGCGUCUCCCUCCUAAGGAGAAGACUGCGGGUUAGCGUCCCGUACGCAACG | 0.5 |
| GUUCCGUUGGCGUAAUGGUAACGCGUCUCCCUCCUAAGGAGAAGACUGCGGGUACGAGCCCCGUACGGAACG | 0.613 |
| GUUCCGUUGGCGUAAUGGUAACGCGUCUCCCUCCUAAGGAGAAGACUGCGGGUACGAGUCCUGUACGGAACG | 0.59 |
| GUUCCGUUGGCGUAAUGGUAACGCGUCUCCCUCCUAAGGAGAAGACUGCGGGUCCGGGUGCCGUACGGAACG | 0.787 |
| GUUCCGUUGGCGUAAUGGUAACGCGUCUCCCUCCUAAGGAGAAGACUGCGGGUUAGCGUCCCGCUCGGAACG | 0.527 |
| GUUCCGUUGGCGUAAUGGUAACGCGUCUCCCUCCUAAGGAGAAGACUGCGGGUUAGGGUCCCGUACGGAACG | 0.671 |
| GUUCCGUUGGCGUAAUGGUAACGCGUCUCCCUCCUAAGGAGAAGACUGCGGGUUAGUGUCCCGUACGGAACG | 0.694 |
| GUUCCGUUGGCGUAAUGGUAACGCGUCUCCCUCCUAAGGAGAAGACUGCGGGUUAGCGUCCCGUACGGAACG | 0.597 |
| GUUCCGUUGGCGUAAUGGUAACGCGUCUCCCUCCUAAGGAGAAGACUGCGGGUCCGAGUCCCGUACGGGGCG | 0.566 |

| Variant | yeast fitness |
| --- | --- |
| GUUCCGUUGGCGUAAUGGUAACGCGUCUCCCUCCUAAGGAGAAGACUGCGGGUCGGAGUCCCGUACGGAACG | 0.654 |
| GUUCCGUUGGCGUAAUGGUAACGCGUCUCCCUCCUAAGGAGAAGACUGCGGGUACGAGUCCCGUAAGGAACG | 0.528 |
| GUUCCGUUGGCGUAAUGGUAACGCGUCUCCCUCCUAAGGAGAAGACUGCGGGUACGAGUCCCGUAUGGAACG | 0.729 |
| GUUCCGUUGGCGUAAUGGUAACGCGUCUCCCUCCUAAGGAGAAGACUGCGGGUUAGAGUCCCGUACGGAACG | 0.656 |
| GUUCCGUUGGCGUAAUGGUAACGCGUCUCCCUCCUAAGGAGAAGACUGCGGGUUAGAGUCCCGUACGGACCG | 0.807 |
| GUUCCGUUGGCGUAAUGGUAACGCGUCUCCCUCCUAAGGAGAAGACUGCGGGUCCCAGUCCCGUACGGAACG | 0.593 |
| GUUCCGUUGGCGUAAUGGUAACGCGUCUCCCUCCUAAGGAGAAGACUGCGGGUACGAGUCUCGUACGGAACG | 0.715 |
| GUUCCGUUGGCGUAAUGGUAACGCGUCUCCCUCCUAAGGAGAAGACUGCGGGUACGAGUCCCGCACGGAACG | 0.683 |
| GUUCCGUUGGCGUAAUGGUAACGCGUCUCCCUCCUAAGGAGAAGACUGCGGGUUAGAGUCGCGUACGGAACG | ≤ 0.5 |
| GUUCCGUUGGCGUAAUGGUAACGCGUCUCCCUCCUAAGGAGAAGACUGCGGGUCCCAAUCCCGUACGGAACG | 0.55 |
| GUUCCGUUGGCGUAAUGGUAACGCGUCUCCCUCCUAAGGAGAAGACUGCGGGUCCGAGUCCCGUACGGCACG | 0.965 |
| GUUCCGUUGGCGUAAUGGUAACGCGUCUCCCUCCUAAGGAGAAGACUGCGGGUCCGAGUCCCGUACGGUACG | 0.986 |
| GUUCCGUUGGCGUAAUGGUAACGCGUCUCCCUCCUAAGGAGAAGACUGCGGGUCCGAGACCCGUACGGAACG | 0.82 |
| GUUCCGUUGGCGUAAUGGUAACGCGUCUCCCUCCUAAGGAGAAGACUGCGGGUCCGAGCCCCGUACGGAACG | 0.714 |
| GUUCCGUUGGCGUAAUGGUAACGCGUCUCCCUCCUAAGGAGAAGACUGCGGGUCCGAGUCCCAUACGGAACG | 0.701 |
| GUUCCGUUGGCGUAAUGGUAACGCGUCUCCCUCCUAAGGAGAAGACUGCGGGUCCGAGUCCCGUACUGAACG | 0.798 |
| GUUCCGUUGGCGUAAUGGUAACGCGUCUCCCUCCUAAGGAGAAGACUGCGGGUUAGAGUUCCGUACGGAACG | 0.525 |
| GUUCCGUUGGCGUAAUGGUAACGCGUCUCCCUCCUAAGGAGAAGACUGCGGGUUAGAGUACCGUACGGAACG | 0.624 |
